High-throughput results from PubChem BioAssay.
HKDC1 act: HKDC1 (human) hexokinase activation. Q2TB90. recombinant HKDC1, G6PDH/diaphorase resazurin fluorescence; stronger effect = lower value. AID 493187. activity change, negative = activation, % at 20 µM. 0.056% of 340,000 active;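 active = activation of 40% or more at 20 µM, a change of -40% or lower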
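Signal: coupled resazurin-to-resorufin fluorescence, Ex 525/Em 613 nm. Test system: in-house human HKDC1 enzyme, G6PDH and diaphorase coupling enzymes. Quantity: HKDC1 5 µg/mL. Timing: 90 min reaction at room temperature, dark.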
Starred values were filed as active, the others as inactive. The list is a sample of the results.

SMILES	HKDC1 act
C[n+]1c(-c2ccccc2)cc2c(=Cc3ccc([N+](=O)[O-])cc3)c3ccccc3n21	36
CC(=O)Nc1ccc(NC2=C/C(=N/S(=O)(=O)c3cccs3)c3ccccc3C2=O)cc1	44
COc1cc(/C=C2\SC(c3ccccc3)=NC2=O)cc(Cl)c1O	49
COC(=O)c1ccc(CCc2cc(O)c(Br)cc2O)cc1	69
Cc1cccc(N=C2NN=C(c3c(C)[nH]c4ccccc34)CS2)c1	-41*
Cc1ccc(Sc2ccc(/C=C3/C(=O)NN(c4ccccc4)C3=O)o2)cc1	35
O=C1C(SCCO)=C(SCCO)C(=O)c2ccccc21	72
O=c1c2c3nc4ccccc4nc3n(-c3ccc4c(c3)OCCO4)c2ncn1C1CCCC1	48
CC1(OC(=O)C2CCCC2)C(=O)C=C2C=C(c3ccsc3)N(CCc3c[nH]c4ccccc34)C=C2C1=O (stereo not given)	35
CC(=O)Nc1ccc(S(=O)(=O)NCCC(=O)OC(C)C(=O)c2ccc(C)cc2)cc1 (stereo not given)	35
Cc1ccccc1OCCCN1C(=O)C(=O)c2cccc(C)c21	37
CNc1sc(C(=O)c2ccc(F)cc2)c(N)c1-c1nc2ccccc2s1	-45*
CCOC(=O)C(C(=O)OCC)c1cc(Br)c2noc3c2c1C(=O)c1ccccc1-3	54
Cc1ccc2c(c1C)-c1c(ccc(C)c1C)C(=O)C2=O	38
COc1ccc(C(=O)/C=C/Sc2nc3ccccc3o2)cc1	38
O=C1C(Cl)=C(NCCc2ccccc2)C(=O)c2ccccc21	53
Cc1onc(C(=O)Nc2ccc(OC(F)(F)F)cc2)c1[N+](=O)[O-]	79
CCOC(=O)C1=C(Cc2ccc(F)cc2)C(=O)c2ccccc2C1=O	73
NC(CSC(c1ccccc1)(c1ccccc1)c1cccc2ccccc12)C(=O)O (stereo not given)	35
CN(C)S(=O)(=O)c1cccc(N=C2NN=C(c3ccccc3)CS2)c1	-281*
Cc1cc(C)c(S(=O)(=O)Nc2cc(SCC(=O)O)c(O)c3ccccc23)cc1C	54
CCN1/C(=C/C=C/c2oc3ccc4ccccc4c3[n+]2CC)Oc2ccc3ccccc3c21	51
Cc1cccc(/C=C/C(=O)c2ccc([N+](=O)[O-])o2)c1	50
Cc1cc2cc(CCNC(=O)c3ccc(S(=O)(=O)N4CCCC4)cc3)c(=O)[nH]c2cc1C	41
COc1ccc(N=c2ssnc2Cl)cc1	-55*
SMILES	HKDC1 act
COc1ccc(-c2cc(C(=O)NNC(=S)NC(=O)c3c(-c4ccccc4)noc3C)[nH]n2)cc1	-46*
O=C(O)c1cccc2cccc(-c3c4ccc(=O)c(O)c-4oc4c(O)c(O)ccc34)c12	70
Oc1ccc(/C=N/Nc2ccnc3cc(Cl)ccc23)c(O)c1O	37
CC(C(=O)O)N1C(=O)/C(=C/C=C/c2ccco2)SC1=S (stereo not given)	56
Cn1cnc([N+](=O)[O-])c1Sc1ccc(Br)cc1	-58*
COc1ccc2c(c1)/C(=C\c1cccc(/C=C3/C(=O)Nc4ccc(OC)cc43)n1)C(=O)N2	37
CCOC(=O)C1=C(O)c2ccccc2C(=O)/C1=C\c1ccc(CC)cc1	59
CC1=NOC(=O)/C1=C\c1ccc(-c2cccc(Cl)c2)o1	38
C=CCNC(=S)N/N=C(\C)c1ccccn1	-44*
CCc1ccc(S(=O)(=O)Nc2cc(SCC(=O)O)c(O)c3ccccc23)cc1	54
CC(=O)Nc1ccc(C2=NNC(=Nc3cccc(S(=O)(=O)N(C)C)c3)SC2)cc1	-284*
Cc1ccc(-c2nc(NC(=O)CSc3cc(C)c4ccccc4n3)ns2)cc1	57
O=C(/C=C/c1ccc(Br)o1)OCc1nc2ccsc2c(=O)[nH]1	58
CSc1nc(N)nc2c1ncn2CC(=O)N[C@H](C)c1cccc2ccccc12	-55*
CC1C/C(=C/c2ccncc2)C(=O)/C(=C/c2ccncc2)C1 (stereo not given)	43
CC(C)(C)c1c(Cl)c(O)c(-c2ccccc2)c(=O)n1-c1ccccc1	36
CCN(CC)Cc1cc(O)c(CN(CC)CC)cc1O	47
Cc1c(Cc2ccccc2)sc(NC(=O)Cc2ccccc2)c1C(N)=O	-52*
Cn1cnnc1SC1c2cccc3cccc(c23)C1NS(=O)(=O)c1ccccc1 (stereo not given)	-49*
COc1ccc2[nH]c(=O)c(CN(C3CCCCC3)C(c3nnnn3Cc3ccco3)C(C)C)cc2c1 (stereo not given)	37
CCN(CC)CCNc1cc(C)nc2c1C(=O)C(=O)C=C2N1CCCCC1	45
CCOc1ccc2nc3cc(NCc4ccc(OC)cc4)ccc3c(N)c2c1	36
CC1(C)Cc2ccccc2C2=NNC(=O)C2=N1	53
